Test results as given in ChEMBL document CHEMBL3124871, “Synthesis and pharmacological characterization of 1-benzyl-4-aminoindole-based thyroid hormone receptor β agonists” (Bioorg Med Chem, 2014).

What was measured:
[1] = system: Rattus norvegicus; assay: Toxicity in cholesterol-fed Sprague-Dawley rat assessed as total T4 level at 150 mg/kg/day, po qd for 1 week measured 3 to 6 hrs post last dose (reference value: 3.8 +/- 0.9 ug/dl); format: organism-based; parameters: route oral; conditions: in vivo
[2] = system: Rattus norvegicus; assay: Toxicity in cholesterol-fed Sprague-Dawley rat assessed as TSH level at 150 mg/kg/day, po qd for 1 week measured 3 to 6 hrs post last dose (reference value: 3.0 +/- 1.0 uIU/ml); format: organism-based; parameters: route oral; conditions: in vivo
[3] = system: Rattus norvegicus; assay: Toxicity in cholesterol-fed Sprague-Dawley rat assessed as heart weight at 150 mg/kg/day, po qd for 1 week measured 3 to 6 hrs post last dose (reference value: 1.14 +/- 0.12 g); format: organism-based; parameters: route oral; conditions: in vivo
[4] = system: Rattus norvegicus; assay: Toxicity in cholesterol-fed Sprague-Dawley rat assessed as heart rate at 150 mg/kg/day, po qd for 1 week measured 3 to 6 hrs post last dose (reference value: 383.0 +/- 26.7 bpm); format: organism-based; parameters: route oral; conditions: in vivo
[5] = system: Rattus norvegicus; assay: Toxicity in cholesterol-fed Sprague-Dawley rat assessed as total T4 level at 6 mg/kg/day, po qd for 1 week measured 3 to 6 hrs post last dose (reference value: 3.8 +/- 0.9 ug/dl); format: organism-based; parameters: route oral; conditions: in vivo
[6] = system: Rattus norvegicus; assay: Toxicity in cholesterol-fed Sprague-Dawley rat assessed as TSH level at 6 mg/kg/day, po qd for 1 week measured 3 to 6 hrs post last dose (reference value: 3.0 +/- 1.0 uIU/ml); format: organism-based; parameters: route oral; conditions: in vivo
[7] = system: Rattus norvegicus; assay: Toxicity in cholesterol-fed Sprague-Dawley rat assessed as heart weight at 6 mg/kg/day, po qd for 1 week measured 3 to 6 hrs post last dose (reference value: 1.14 +/- 0.12 g); format: organism-based; parameters: route oral; conditions: in vivo
[8] = system: Rattus norvegicus; assay: Toxicity in cholesterol-fed Sprague-Dawley rat assessed as heart rate at 6 mg/kg/day, po qd for 1 week measured 3 to 6 hrs post last dose (reference value: 383.0 +/- 26.7 bpm); format: organism-based; parameters: route oral; conditions: in vivo
[9] = system: Rattus norvegicus; assay: Reduction in plasma triglyceride level in cholesterol-fed Sprague-Dawley rat at 6 mg/kg/day, po qd for 1 week measured 3 to 6 hrs post last dose (reference value: 62 +/- 25 mg/dl); format: functional
[10] = system: Rattus norvegicus; assay: Reduction in plasma HDL-cholesterol in cholesterol-fed Sprague-Dawley rat at 6 mg/kg/day, po qd for 1 week measured 3 to 6 hrs post last dose (reference value: 22 +/- 6 mg/dl); format: functional
[11] = system: Rattus norvegicus; assay: Reduction in plasma free cholesterol in cholesterol-fed Sprague-Dawley rat at 6 mg/kg/day, po qd for 1 week measured 3 to 6 hrs post last dose (reference value: 36 +/- 9 mg/dl); format: functional
[12] = system: Rattus norvegicus; assay: Reduction in plasma LDL-cholesterol in cholesterol-fed Sprague-Dawley rat at 6 mg/kg/day, po qd for 1 week measured 3 to 6 hrs post last dose (reference value: 51 +/- 15 mg/dl); format: functional
[13] = system: Rattus norvegicus; assay: Reduction in plasma total cholesterol in cholesterol-fed Sprague-Dawley rat at 6 mg/kg/day, po qd for 1 week measured 3 to 6 hrs post last dose (reference value: 190 +/- 49 mg/dl); format: functional
[14] = system: HepG2; assay: Selectivity ratio of EC50 for human recombinant transfected in human HepG2 cells to EC50 for human recombinant TRbeta1 transfected in human HepG2; format: cell-based
[15] = system: CV-1; assay: Selectivity ratio of EC50 for human recombinant transfected in CV-1 cells to EC50 for human recombinant TRbeta1 transfected in CV-1 cells; format: cell-based
How it was run: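 CV-1 monkey kidney cells grown in DMEM with 10% FBS for 24 h at 37 °C and 5% CO2. Transfected (FuGENE) with hTRα1 or hTRβ1 plus a SEAP reporter for 24 h, then exposed to T3 or test compound for 8-10 h. SEAP was read as A405 of p-nitrophenol (pH 9.8, 30 min, RT). EC50 was set against T3 max = 100%; mean of four experiments; α/β ratio of EC50s.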

[16] = target: T1, Thyroid hormone receptor beta (Homo sapiens, UniProt P10828); assay: Agonist activity at human recombinant TRbeta1 transfected in human HepG2 cells after 8 to 10 hrs by alkaline phosphatase reporter gene assay; format: cell-based
T1 sequence (P10828 whole entry): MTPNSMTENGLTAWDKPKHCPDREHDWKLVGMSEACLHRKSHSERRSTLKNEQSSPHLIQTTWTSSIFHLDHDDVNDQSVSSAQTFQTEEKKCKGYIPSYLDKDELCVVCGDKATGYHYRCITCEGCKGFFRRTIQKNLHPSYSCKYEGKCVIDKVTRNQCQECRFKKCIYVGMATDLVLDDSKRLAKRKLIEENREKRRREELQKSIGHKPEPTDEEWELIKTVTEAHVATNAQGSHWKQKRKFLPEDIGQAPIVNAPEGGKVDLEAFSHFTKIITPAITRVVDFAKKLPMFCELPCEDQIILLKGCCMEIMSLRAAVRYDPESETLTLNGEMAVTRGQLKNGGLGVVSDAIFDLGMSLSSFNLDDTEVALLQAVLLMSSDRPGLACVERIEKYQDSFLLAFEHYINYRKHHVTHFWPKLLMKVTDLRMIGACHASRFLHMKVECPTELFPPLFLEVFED

[17] = target: T1, Thyroid hormone receptor beta; assay: Agonist activity at human recombinant TRbeta1 transfected in CV-1 cells after 8 to 10 hrs by alkaline phosphatase reporter gene assay; format: cell-based
[18] = target: T1, Thyroid hormone receptor beta; assay: Displacement of [125I]-Triiodothyronine from human recombinant TRbeta1 ligand binding domain after 2 to 3 hrs by beta counting
[19] = target: T2, Thyroid hormone receptor alpha (Homo sapiens, UniProt P10827); assay: Displacement of [125I]-Triiodothyronine from human recombinant TRalpha1 ligand binding domain after 2 to 3 hrs by beta counting
T2 sequence (P10827 whole entry): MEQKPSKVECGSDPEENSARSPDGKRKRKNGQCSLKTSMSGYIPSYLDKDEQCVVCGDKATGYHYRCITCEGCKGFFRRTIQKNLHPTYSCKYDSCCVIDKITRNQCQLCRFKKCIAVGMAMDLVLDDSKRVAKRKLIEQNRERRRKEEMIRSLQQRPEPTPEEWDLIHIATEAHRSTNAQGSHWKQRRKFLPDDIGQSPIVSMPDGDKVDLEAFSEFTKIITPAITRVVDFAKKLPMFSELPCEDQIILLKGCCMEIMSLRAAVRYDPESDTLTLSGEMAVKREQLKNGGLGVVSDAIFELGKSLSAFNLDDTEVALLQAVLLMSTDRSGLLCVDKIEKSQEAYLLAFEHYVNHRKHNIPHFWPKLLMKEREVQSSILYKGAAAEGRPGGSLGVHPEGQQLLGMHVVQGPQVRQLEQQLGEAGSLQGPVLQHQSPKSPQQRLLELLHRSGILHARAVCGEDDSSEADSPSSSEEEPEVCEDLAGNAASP

Cc1ccc(NC(=O)CC(=O)O)c2ccn(Cc3ccc(O)c(C(C)C)c3)c12
Activity [1]: 1.9 µg/dL
Activity [2]: 1.3 uIU/ml
Activity [3]: 1.18 g
Activity [4]: 424.3 bpm
Activity [5]: 2.4 µg/dL
Activity [6]: 2.7 uIU/ml
Activity [7]: 1.12 g
Activity [8]: 401.8 bpm
Activity [9]: 27 mg/dL
Activity [10]: 20 mg/dL
Activity [11]: 15 mg/dL
Activity [12]: 20 mg/dL
Activity [13]: 94 mg/dL
Ratio EC50 [14]: 7.2
Ratio EC50 [15]: 3.4
EC50 [16]: 1.3 µM
EC50 [17]: 3.1 µM
IC50 [18]: 0.24 µM
IC50 [19]: 5.2 µM
